Tested on: not listed separately
Assay: Drug concentration in ICR mouse cerebrospinal fluid at 1 mg/kg, iv measured after 1 hr
Type: ADME, organism-based
Settings: read-out: Drug uptake; call rule not given here
Procedure, shortened: (§1)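 Brain penetration in ICR mice, n = 3 per group, given 1 mg/kg intravenously. Plasma, cerebrospinal fluid and brain levels were measured at 1 h and 4 h post-dose. Kp is the brain-to-plasma concentration ratio.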

Row | concentration at 1 h | Compound
1 | 2 ng/mL | O=S(=O)(c1ccc(F)cc1)N(CCCN1CCC(c2noc3cc(F)ccc23)CC1)C1COC1

Tested on: not listed separately
Assay: Drug concentration in ICR mouse brain at 1 mg/kg, iv measured after 1 hr
Type: ADME, organism-based
Settings: not given
Procedure, shortened: as §1

Row | concentration at 1 h | Compound
2 | 129 ng/g | O=S(=O)(c1ccc(F)cc1)N(CCCN1CCC(c2noc3cc(F)ccc23)CC1)C1COC1

Tested on: not listed separately
Assay: Drug concentration in ICR mouse brain at 1 mg/kg, iv measured after 4 hrs
Type: ADME, organism-based
Settings: not given
Procedure, shortened: as §1

Row | concentration at 4 h | Compound
3 | 10.7 ng/g | O=S(=O)(c1ccc(F)cc1)N(CCCN1CCC(c2noc3cc(F)ccc23)CC1)C1COC1

Molecular target: T1, 5-hydroxytryptamine receptor 1A (Homo sapiens, UniProt P08908)
T1 sequence (P08908 whole entry): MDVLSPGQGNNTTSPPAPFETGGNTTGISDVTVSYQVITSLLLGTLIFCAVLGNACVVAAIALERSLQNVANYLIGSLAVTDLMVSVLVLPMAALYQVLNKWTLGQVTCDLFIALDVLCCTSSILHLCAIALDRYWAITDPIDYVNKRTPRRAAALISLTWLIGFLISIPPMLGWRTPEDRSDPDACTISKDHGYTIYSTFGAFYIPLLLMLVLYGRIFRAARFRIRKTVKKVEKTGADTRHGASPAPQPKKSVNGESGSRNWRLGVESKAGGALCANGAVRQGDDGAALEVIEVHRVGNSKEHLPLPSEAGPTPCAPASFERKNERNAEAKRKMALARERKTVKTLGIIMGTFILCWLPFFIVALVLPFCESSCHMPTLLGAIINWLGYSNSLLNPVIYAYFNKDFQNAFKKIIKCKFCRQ
Assay: Agonist activity at recombinant 5HT1A receptor (unknown origin) expressed in CHO cell membrane assessed as [35S]GTPgammaS binding by liquid scintillation counting method
Type: functional, cell membranes
Settings: not given

Row | EC50 | Compound
4 | 7 nM | O=C(CN1CCN(CCCc2c[nH]c3ccc(F)cc23)CC1)N(c1ccccc1)C1CCCCC1

Tested on: not listed separately
Assay: Oral bioavailability in ICR mouse at 25 mg/kg
Type: ADME, organism-based
Settings: in vivo
Procedure, shortened: (§2)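 Pharmacokinetics in ICR mice, n = 6 per group, after a single 5 mg/kg intravenous dose or a 25 mg/kg oral dose. Plasma exposure gave AUC over 0–24 h, t1/2, Cmax and Tmax. Oral bioavailability was derived from comparison of the two routes.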

Row | bioavailability | Compound
5 | 6.3% | O=S(=O)(c1ccc(F)cc1)N(CCCN1CCC(c2noc3cc(F)ccc23)CC1)C1COC1

Molecular target: 5-hydroxytryptamine receptor 2A (Homo sapiens, UniProt P28223)
Assay: Antagonist activity at human 5HT2A receptor expressed in CHO-K1 cells measured after 15 mins by FLIPR assay
Type: cell-based
Settings: not given

5-hydroxytryptamine receptor 2A, sequence (P28223 whole entry): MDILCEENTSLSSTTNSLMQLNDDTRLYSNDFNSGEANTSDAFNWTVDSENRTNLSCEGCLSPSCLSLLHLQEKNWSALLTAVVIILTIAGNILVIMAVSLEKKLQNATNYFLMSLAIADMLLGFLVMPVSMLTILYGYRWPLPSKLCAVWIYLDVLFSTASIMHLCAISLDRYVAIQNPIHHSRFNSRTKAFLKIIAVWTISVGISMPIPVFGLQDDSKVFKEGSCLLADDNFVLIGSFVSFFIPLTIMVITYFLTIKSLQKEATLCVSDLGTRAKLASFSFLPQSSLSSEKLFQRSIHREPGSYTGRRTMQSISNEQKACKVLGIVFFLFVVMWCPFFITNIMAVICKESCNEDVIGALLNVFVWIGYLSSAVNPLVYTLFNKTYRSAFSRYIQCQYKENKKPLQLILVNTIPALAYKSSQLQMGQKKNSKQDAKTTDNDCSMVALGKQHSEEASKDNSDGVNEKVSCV

Row | Ki | Compound
6 | 207 nM | O=C(CN1CCN(CCCc2c[nH]c3ccc(F)cc23)CC1)N(c1ccccc1)C1CCCCC1

Same assay, conditions: cho-k1

Row | Compound | IC50
7 | CC(C)N(CCCN1CCN(c2ccccn2)CC1)C(=O)c1ccccc1 | Not Active
8 | COc1ccccc1N1CCN(CCCN(CC2CC2)C(=O)c2ccccc2)CC1 | Not Active

Second part, the compound after the results:

Row | IC50 | Compound
9 | Not Active | O=C(c1ccccc1)N(CCCN1CCN(c2ccccn2)CC1)C1COC1
10 | Not Active | COc1ccccc1N1CCN(CCCN(C(=O)c2ccccc2)C2COC2)CC1
11 | Not Active | COc1ccccc1N1CCN(CCCN(C(=O)c2ccccc2)C(C)C)CC1

Same assay, conditions: read-out: IC50

Row | Compound | IC50
12 | O=S(=O)(c1ccc(C(F)(F)F)cc1)N(CCCN1CCC(c2noc3cc(F)ccc23)CC1)C1COC1 | 92.7 nM
13 | CCCN(CCCN1CCN(c2cccc(Cl)c2Cl)CC1)C(=O)c1ccccc1 | 3250 nM

Further lines, results first:

Row | IC50 | Compound
14 | 11.6 nM | CC(C)N(CCCN1CCC(c2noc3cc(F)ccc23)CC1)C(=O)c1ccccc1
15 | 15.1 nM | O=S(=O)(c1ccc(F)cc1)N(CCCN1CCC(c2noc3cc(F)ccc23)CC1)C1COC1

Tested on: not listed separately
Assay: AUC (0 to 24 hrs) in ICR mouse at 5 mg/kg, iv
Type: ADME, organism-based
Design: time < 24 hr, route intravenous, dose 5 mg/kg
Settings: in vivo
Procedure, shortened: as §2

Row | AUC(0-t) at 24 h | Compound
16 | 829 ng·h/mL | O=S(=O)(c1ccc(F)cc1)N(CCCN1CCC(c2noc3cc(F)ccc23)CC1)C1COC1

Tested on: not listed separately
Assay: Plasma concentration in ICR mouse at 1 mg/kg, iv measured after 4 hrs
Type: ADME, organism-based
Settings: not given
Procedure, shortened: as §1

Row | concentration at 4 h | Compound
17 | 2.7 ng/mL | O=S(=O)(c1ccc(F)cc1)N(CCCN1CCC(c2noc3cc(F)ccc23)CC1)C1COC1

Tested on: not listed separately
Assay: Half life in ICR mouse at 5 mg/kg, iv
Type: ADME, organism-based
Settings: in vivo
Procedure, shortened: as §2

Row | half-life | Compound
18 | 32.4 min | O=S(=O)(c1ccc(F)cc1)N(CCCN1CCC(c2noc3cc(F)ccc23)CC1)C1COC1

Molecular target: T1, 5-hydroxytryptamine receptor 1A
Assay: Displacement of [3H]5-HT from recombinant 5HT1A receptor (unknown origin) expressed in CHO cell membrane measured after 50 mins by microbeta scintillation counting method
Type: cell membranes
Settings: not given

Row | Ki | Compound
19 | 51.9 nM | O=C(CN1CCN(CCCc2c[nH]c3ccc(F)cc23)CC1)N(c1ccccc1)C1CCCCC1

Tested on: not listed separately
Assay: Half life in mouse liver microsomes measured after 60 mins in presence of NADPH by LC-MS/MS analysis
Type: ADME, Microsome
Settings: not given
Procedure, shortened: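 Mouse liver microsomes (20 mg/ml stock) were incubated with compound in 0.1 M PBS, pH 7.4, at 37 °C. Compound came from a 1 mM methanol stock, diluted in methanol/water. Reaction was started with NADPH (10 mM stock). Aliquots at 0, 5, 10, 20, 40 and 60 min were quenched in cold methanol and centrifuged at 4 °C. Supernatants were analysed by LC-MS/MS.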

Row | half-life | Compound
20 | 31.5 min | CC(C)N(CCCN1CCC(c2noc3cc(F)ccc23)CC1)C(=O)c1ccccc1

Molecular target: T1, 5-hydroxytryptamine receptor 1A
Assay: Agonist activity at human 5H1A receptor expressed in HEK293 cells incubated for 60 mins by Eu-cAMP tracer based LANCE ultra cAMP assay
Type: functional, cell-based
Settings: hek293
Procedure, shortened: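 Cell-based TR-FRET cAMP assay on human 5-HT1A receptor-expressing cells. Cells were collected in stimulation buffer, added to the compound, centrifuged briefly and incubated 60 min at room temperature. Eu-cAMP tracer and ULight-anti-cAMP were then added, followed by another 60 min at room temperature before reading. The reference agonist was 8-OH-DPAT. […] came from sigmoidal nonlinear regression.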

Row | Compound | EC50
21 | O=S(=O)(c1ccc(C(F)(F)F)cc1)N(CCCN1CCC(c2noc3cc(F)ccc23)CC1)C1COC1 | Not Active
22 | COc1ccccc1N1CCN(CCCN(CC2CC2)C(=O)c2ccccc2)CC1 | Not Active

Second part, the compound after the results:

Row | EC50 | Compound
23 | Not Active | CC(C)N(CCCN1CCC(c2noc3cc(F)ccc23)CC1)C(=O)c1ccccc1
24 | Not Active | O=S(=O)(c1ccc(F)cc1)N(CCCN1CCC(c2noc3cc(F)ccc23)CC1)C1COC1
25 | Not Active | COc1ccccc1N1CCN(CCCN(C(=O)c2ccccc2)C2COC2)CC1
26 | Not Active | COc1ccccc1N1CCN(CCCN(C(=O)c2ccccc2)C(C)C)CC1

Same assay, conditions: read-out: EC50

Row | EC50 | Compound
27 | 7 nM | O=C(CN1CCN(CCCc2c[nH]c3ccc(F)cc23)CC1)N(c1ccccc1)C1CCCCC1
28 | 452 nM | CCCN(CCCN1CCN(c2cccc(Cl)c2Cl)CC1)C(=O)c1ccccc1
29 | 374 nM | O=C(c1ccccc1)N(CCCN1CCN(c2ccccn2)CC1)C1COC1
30 | 22.8 nM | CC(C)N(CCCN1CCN(c2ccccn2)CC1)C(=O)c1ccccc1

Tested on: not listed separately
Assay: AUC (0 to 24 hrs) in ICR mouse at 25 mg/kg, po
Type: ADME, organism-based
Design: time < 24 hr, route oral, dose 25 mg/kg
Settings: in vivo
Procedure, shortened: as §2

Row | AUC(0-t) at 24 h | Compound
31 | 259 ng·h/mL | O=S(=O)(c1ccc(F)cc1)N(CCCN1CCC(c2noc3cc(F)ccc23)CC1)C1COC1

Tested on: not listed separately
Assay: Half life in ICR mouse at 25 mg/kg, po
Type: ADME, organism-based
Settings: in vivo
Procedure, shortened: as §2

Row | half-life | Compound
32 | 120 min | O=S(=O)(c1ccc(F)cc1)N(CCCN1CCC(c2noc3cc(F)ccc23)CC1)C1COC1

Tested on: not listed separately
Assay: Brain to plasma partition coefficient, Kp of compound in ICR mouse at 1 mg/kg, iv measured after 4 hrs
Type: ADME, organism-based
Settings: not given
Procedure, shortened: as §1

Row | Kp at 4 h | Compound
33 | 4.03 | O=S(=O)(c1ccc(F)cc1)N(CCCN1CCC(c2noc3cc(F)ccc23)CC1)C1COC1

Tested on: not listed separately
Assay: Cmax in ICR mouse at 25 mg/kg, po
Type: ADME, organism-based
Design: route oral, dose 25 mg/kg
Settings: in vivo
Procedure, shortened: as §2

Row | Cmax | Compound
34 | 142 ng/mL | O=S(=O)(c1ccc(F)cc1)N(CCCN1CCC(c2noc3cc(F)ccc23)CC1)C1COC1

Molecular target: D(2) dopamine receptor (Homo sapiens, UniProt P14416)
Assay: Antagonist activity at human D2 receptor expressed in HEK293 cells incubated for 60 mins by Eu-cAMP tracer based LANCE ultra cAMP assay
Type: cell-based
Settings: not given

D(2) dopamine receptor, sequence (P14416 whole entry): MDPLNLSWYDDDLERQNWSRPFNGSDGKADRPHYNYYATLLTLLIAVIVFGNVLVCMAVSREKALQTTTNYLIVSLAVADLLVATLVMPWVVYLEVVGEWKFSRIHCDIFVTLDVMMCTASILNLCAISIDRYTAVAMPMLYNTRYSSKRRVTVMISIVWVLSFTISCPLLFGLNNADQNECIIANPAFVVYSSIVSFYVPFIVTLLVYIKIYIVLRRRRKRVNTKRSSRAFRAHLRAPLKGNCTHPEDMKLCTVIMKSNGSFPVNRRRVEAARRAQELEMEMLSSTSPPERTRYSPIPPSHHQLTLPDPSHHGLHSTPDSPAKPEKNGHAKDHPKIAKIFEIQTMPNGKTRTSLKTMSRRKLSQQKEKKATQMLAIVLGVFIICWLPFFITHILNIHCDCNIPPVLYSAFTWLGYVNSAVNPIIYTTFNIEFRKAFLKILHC

Row | Ki | Compound
35 | 2160 nM | O=C(CN1CCN(CCCc2c[nH]c3ccc(F)cc23)CC1)N(c1ccccc1)C1CCCCC1

Same assay, conditions: hek293

Row | IC50 | Compound
36 | Not Active | O=C(c1ccccc1)N(CCCN1CCN(c2ccccn2)CC1)C1COC1
37 | Not Active | CC(C)N(CCCN1CCN(c2ccccn2)CC1)C(=O)c1ccccc1

Same assay, conditions: read-out: IC50

Row | Compound | IC50
38 | O=S(=O)(c1ccc(C(F)(F)F)cc1)N(CCCN1CCC(c2noc3cc(F)ccc23)CC1)C1COC1 | 2.3 nM
39 | CCCN(CCCN1CCN(c2cccc(Cl)c2Cl)CC1)C(=O)c1ccccc1 | 485 nM

Next, values leading:

Row | IC50 | Compound
40 | 59.3 nM | CC(C)N(CCCN1CCC(c2noc3cc(F)ccc23)CC1)C(=O)c1ccccc1
41 | 3 nM | O=S(=O)(c1ccc(F)cc1)N(CCCN1CCC(c2noc3cc(F)ccc23)CC1)C1COC1
42 | 3760 nM | COc1ccccc1N1CCN(CCCN(C(=O)c2ccccc2)C2COC2)CC1

Tested on: not listed separately
Assay: Tmax in ICR mouse at 25 mg/kg, po
Type: ADME, organism-based
Settings: in vivo
Procedure, shortened: as §2

Row | Tmax | Compound
43 | 15 min | O=S(=O)(c1ccc(F)cc1)N(CCCN1CCC(c2noc3cc(F)ccc23)CC1)C1COC1

Tested on: not listed separately
Assay: Brain to plasma partition coefficient, Kp of compound in ICR mouse at 1 mg/kg, iv measured after 1 hr
Type: ADME, organism-based
Settings: not given
Procedure, shortened: as §1

Row | Kp at 1 h | Compound
44 | 1.72 | O=S(=O)(c1ccc(F)cc1)N(CCCN1CCC(c2noc3cc(F)ccc23)CC1)C1COC1

Tested on: not listed separately
Assay: Plasma concentration in ICR mouse at 1 mg/kg, iv measured after 1 hr
Type: ADME, organism-based
Settings: not given
Procedure, shortened: as §1

Row | concentration at 1 h | Compound
45 | 75.4 ng/mL | O=S(=O)(c1ccc(F)cc1)N(CCCN1CCC(c2noc3cc(F)ccc23)CC1)C1COC1

Reference: ChEMBL document CHEMBL4680230, “Discovery of aryl-piperidine derivatives as potential antipsychotic agents using molecular hybridization strategy” (Eur J Med Chem, 2020)
